High-throughput results as filed in PubChem BioAssay.
A selection: hits, their analogues and other compounds. The true share with any hit is near 2.4%.
Jurkat NFkB inh: inhibitors of induced NF-kB luciferase reporter, primary screen, TCR NF-kB activation inhibitor project, cell-based, luminescence, uHTS; Jurkat, PMA/ionomycin-induced NF-kB luciferase reporter; inhibition, % at 4 µM; actives 0.53% (n = 330,000); AID 435003, 2010; in the data active = inhibition above about 50%
MPTP block: mitochondrial permeability transition pore inhibitors, primary screen, biochemical, isolated mouse mitochondria, absorbance; Ca2+ swelling absorbance, 30 min; inhibition, % at 10 µM; actives 1.4% (n = 360,000); AID 602449, 2012;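 active = inhibition of 50% or more, scaled per plate between neutral and stimulator controls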;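 also: 0% = DMSO wells given calcium and 100% = 1 mM EGTA wells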
NR2E3 ag-1: NR2E3 agonists in two-hybrid cells, primary screen, cell-based, luminescence, CHO-S, Gal4-NCOR/VP16-NR2E3. Photoreceptor-specific nuclear receptor (Homo sapiens), Q9Y5X4. luciferase. inhibition of corepressor binding, % at 3.98 µM. actives 0.35% (n = 360,000). AID 602229, 2012;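 active = inhibition above the mean of all tested compounds plus 3 SD, cut at about 70% in these data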;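 also: 0% = DMSO with NR2E3 transfected cells and 100% = cells lacking NR2E3 construct; higher means lower luciferase signal from less NR2E3 corepressor binding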
Target sequence (Q9Y5X4 whole entry, looked up, the tested form may be a part): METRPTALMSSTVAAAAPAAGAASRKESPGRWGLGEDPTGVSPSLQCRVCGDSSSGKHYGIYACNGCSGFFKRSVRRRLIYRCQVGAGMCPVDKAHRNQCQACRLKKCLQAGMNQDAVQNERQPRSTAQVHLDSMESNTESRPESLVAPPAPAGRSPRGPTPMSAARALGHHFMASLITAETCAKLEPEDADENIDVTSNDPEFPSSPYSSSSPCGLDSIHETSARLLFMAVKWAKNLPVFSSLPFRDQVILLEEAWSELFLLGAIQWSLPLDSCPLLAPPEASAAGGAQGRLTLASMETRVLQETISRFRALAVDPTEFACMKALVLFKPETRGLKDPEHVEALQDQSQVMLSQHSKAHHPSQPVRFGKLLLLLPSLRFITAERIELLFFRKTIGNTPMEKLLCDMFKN
aDG glyco act: activators of alpha-DG glycosylation, primary screen, uHTS, Pro5-aDG cells, AlphaScreen. AID 624168, 2012. activation, % at 10 µM. actives 0.22% (n = 360,000). alpha-DG glycosylation AlphaScreen (IIH6); 0% Pro5, 100% B10-LARGE cell signal;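 active = activation of at least 8% versus controls, or a plate z-score of at least 8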;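 also: Pro5 are CHO cells carrying HIG-tagged alpha-DG that lacks glycosylation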
NR2E3 ag-2: inhibitors of NR2E3-RetCOR corepressor binding, primary screen, NR2E3 agonist project, biochemical, TR-FRET, GST-NR2E3, biotin-RetCOR; Photoreceptor-specific nuclear receptor (Homo sapiens), Q9Y5X4; 1536-well; inhibition of corepressor binding, % at 4.78 µM; actives 0.12% (n = 320,000); AID 2300, 2010;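 active = percent inhibition above the cutoff of mean plus 3 SD of all tested compounds, set per screening campaign, cut at about 20% in these data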;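 also: 0% = DMSO wells and 100% = biotin wells as full block of FRET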
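System: GST-NR2E3 and biotin-RetCOR proteins; probe or stimulus: 7 nM biotin-RetCOR; doses: compound at 4.8 µM, single dose; schedule: Compound–protein incubation for 5 h at 4 °C; detection: time-resolved FRET; read-out: percent inhibition; controls: biotin wells as high control, 0.6% DMSO wells as low control; format: 1536-well plates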
697 NFkB inh: inhibitors of PMA/ionomycin-induced NF-kB reporter, 697 cells, primary screen, B-cell NF-kB inhibitor project, cell-based, luminescence, uHTS; 697 B-cell NF-kB luciferase reporter, 16 h; inhibition, % at 4 µM; actives 0.33% (n = 330,000); in the data active = inhibition above about 35%
MPTP counter: fluorescence retest of MPTP screen hits in isolated mitochondria, single concentration. shares compounds with MPTP block. membrane potential, Rhodamine 123 fluorescence. inhibition, % at 10 µM. actives 78% (n = 5,000); in the data active = inhibition above about 22%;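 also: 0% = DMSO vehicle and 100% = positive control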
MPTP abs DR: mitochondrial permeability transition pore inhibitors, dose response, biochemical, absorbance, uHTS hits; shares compounds with MPTP block; actives 58% (n = 780); AID 651561, 2012; isolated mitochondria swelling; IC50, µM; in the data active = IC50 below about 20 µM
MPTP counter DR: fluorescent counter-screen in isolated mitochondria, dose response, counter-screen for MPTP inhibitor project, biochemical, fluorescence, uHTS hits; isolated mitochondria counterscreen, fluorescence read-out; shares compounds with MPTP block; actives 49% (n = 780); IC50, µM; in the data active = IC50 below about 80 µM
An asterisk follows results filed as active; i = inactive; x = no result shown.

SMILES	Jurkat NFkB inh	MPTP block	NR2E3 ag-1	aDG glyco act	NR2E3 ag-2	697 NFkB inh	MPTP counter	others
CCOC(=O)C1CCN(C(=O)CCc2nnc3ccc(N4CCN(C)CC4)nn23)CC1	6	-2	13	0	0	10	x
Cc1cccc(OCCCCNCc2ccccc2)c1	-11	59*	-22	1	-3	3	0	MPTP abs DR=6.8*;MPTP counter DR=>80
CCOc1cc(C)c(-c2onc(C(F)(F)F)c2-c2csc(C)n2)c(O)c1	6	70*	31	0	4	11	83*
CC(C)CNc1ncnc2c1ncn2[C@H]1CN(Cc2cccc3ccccc23)C[C@@H](CO)O1	x	1	-13	0	x	x	x
CCOC(=O)c1ccc(NC(=S)NCc2ccccc2)cc1	2	89*	-17	0	8	-16	87*
O=C(Nc1ccc(Cn2cccn2)cc1)c1ccc(COc2ccc(Br)cc2)cc1	-2	12	-12	0	-2	-34	x
O=C(CN1CCN(Cc2ccc(F)cc2Cl)C1=O)NCCCN1CCOCC1	0	-2	-2	0	1	-22	x
Cc1ccc(NC(=O)Nc2ccc(F)cc2)cc1Cl	-70	95*	-40	0	4	-72	90*
Cc1cccc2cc(CN(Cc3ccccc3)C(=S)NCCCN(C)C)c(=O)[nH]c12	-29	4	-24	1	2	-3	x
CC(=O)c1ccc(NC(=S)NCCc2cccc(Cl)c2)cc1	-67	86*	-114	2	3	-68	95*
N#C/C(=C\c1coc2ccc(O)cc2c1=O)C(=O)Nc1nc2ccccc2s1	-2	41	-35	0	0	-51	x
Cc1ccc2c(c1)nnn2C1CCN(S(=O)(=O)c2ccc(C(=O)N3CC(C)CC(C)C3)cc2)CC1 (stereo unspecified)	1	56*	1	1	0	-56	40*
O=C(Nc1nc(-c2ccc(F)cc2)cs1)C1CCN(C(=O)c2ccc(F)cc2)CC1	36	64*	1	2	-1	-34	78*
O=C(Cc1cccc2ccccc12)NC(NC(=S)Nc1ccccc1Cl)C(Cl)(Cl)Cl (stereo unspecified)	-3	79*	5	2	-1	16	70*
C/C=C(\C)CN1CCC(Oc2cc(C(=O)NC3CC3)ccc2OC)CC1	1	-2	-10	0	0	-11	x
CCCCCCCCN1C(=O)[C@H](CC(=O)NCc2ccc(C)o2)C[C@@]2(C(=O)OCC)CCC=C12	x	-4	x	0	x	x	x
COc1ccccc1N(C(C)=O)C1=C(Cl)C(=O)c2ccccc2C1=O	x	51*	43	0	x	x	95*
CC1=C/C(=C(\c2cc(C)c(O)c(Br)c2)c2ccccc2S(=O)(=O)O)C=C(Br)C1=O	3	24	-4	0	-51	-3	x
CCNc1ccc(S(=O)(=O)NCCN(C)C)cc1[N+](=O)[O-]	-4	2	-4	0	3	-10	x
COc1ccccc1CNc1nc(NCCOc2ccccc2)c2sccc2n1	x	60*	27	3	x	x	91*
COCCOc1ccc(C(F)(F)F)cc1NC(=O)c1ccccc1	10	15	13	0	1	14	x
O=[N+]([O-])c1ccc(O)c2cccnc12	-16	-3	8	0	-5	8	x
O=C(/C=C/[C@H]1O[C@@H](n2ccc(=O)[nH]c2=O)[C@H](O)[C@@H]1O)NCCN1CCCCC1	x	-1	13	0	x	x	x
CC1=NN(c2ccccc2)C(=O)/C1=C\c1ccc(Oc2ccc([N+](=O)[O-])cc2[N+](=O)[O-])cc1	-7	80*	-24	0	16	-7	70*
COc1ccc(S(=O)(=O)NNC(=O)C2Cc3c(ccc4ccccc34)O2)cc1 (stereo unspecified)	5	80*	27	1	1	-30	54*
SMILES	Jurkat NFkB inh	MPTP block	NR2E3 ag-1	aDG glyco act	NR2E3 ag-2	697 NFkB inh	MPTP counter	others
Fc1ccc(NC(=S)Nc2ccc(Br)cc2)cc1	-9	73*	-2	0	2	-14	93*
COCCCNCCCOc1ccc(Cl)cc1C(C)(C)C	0	82*	11	2	-4	-4	-15	MPTP abs DR=6*;MPTP counter DR=>80
CCOCCCNCc1ccc(OCCC(C)C)c(OC)c1	0	1	-9	0	-4	4	x
O=C(NCCCN1CCC(Cc2ccccc2)CC1)C1CCN(S(=O)(=O)N2CCOCC2)CC1	x	88*	8	0	x	x	5	MPTP abs DR=i;MPTP counter DR=61*
O=C(NNC(=S)NC(=O)c1sc2ccccc2c1Cl)c1ccc(Cl)cc1	20	108*	-58	0	4	-1	20
Cc1c(C(=O)NCc2cccs2)sc(=O)n1Cc1ccc(S(=O)(=O)N(C)C)cc1	x	-2	8	0	x	x	x
CCSc1nsc(NC(=O)Nc2cccc(OC)c2)n1	-14	84*	-91	0	-2	-8	85*
Cc1cc(Cl)ccc1NC(=S)NCc1ccccc1Cl	3	93*	-16	0	-1	9	84*
O=S(=O)(NCC(Nc1ccccc1)c1ccccc1)c1ccc(Cl)cc1 (stereo unspecified)	-20	52*	6	0	6	-22	74*
O=C(Nc1ccccc1)C1Cc2c(-c3ccco3)ccnc2O1 (stereo unspecified)	x	0	9	0	x	x	x
NC1=NC2(CCCCC2)N=C(Nc2ccc(F)cc2F)N1	4	0	-21	0	-2	3	x
COc1cccc2cc(C(=O)NNC(=O)c3ccc(Br)cc3)c(=O)oc12	-4	0	-11	0	1	-6	x
CCCCn1c(N)c(N(CCOC)C(=O)c2cc(-c3ccc(F)cc3)nc3ccccc23)c(=O)[nH]c1=O	5	0	22	0	1	3	x
